This is an account of results in ChEMBL document CHEMBL2057149 (J Med Chem, 2012).

The source made the active and inactive calls. The rule behind the calls is not given here. Some results are limits rather than exact numbers.

Data set [1] deals with Fibroblast growth factor 1 (Homo sapiens, UniProt P05230). As to the kind of experiment: Binding affinity to FGF-1 by surface plasmon resonance assay. A digest of the protocol: (§1)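 Solution-affinity SPR on heparin-coated CM4 chips. FGF-1 measured in HBS-EP (10 mM HEPES pH 7.4, 150 mM NaCl, 3.0 mM EDTA, 0.005% polysorbate 20); FGF-2 measured in HBS-EP with 300 mM NaCl. Kd is the average of at least duplicate measurements ± SD.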
Sequence of Fibroblast growth factor 1 (P05230 whole entry): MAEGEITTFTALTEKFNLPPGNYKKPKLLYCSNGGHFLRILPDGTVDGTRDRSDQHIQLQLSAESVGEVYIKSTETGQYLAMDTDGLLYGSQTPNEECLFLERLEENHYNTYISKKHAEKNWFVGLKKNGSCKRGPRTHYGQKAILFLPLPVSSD

The target of data set [2] is Fibroblast growth factor 2 (Homo sapiens, UniProt P09038). As to the kind of experiment: Binding affinity to FGF-2 by surface plasmon resonance assay. In outline: as §1
Sequence of Fibroblast growth factor 2 (P09038 143-288 limits assumed): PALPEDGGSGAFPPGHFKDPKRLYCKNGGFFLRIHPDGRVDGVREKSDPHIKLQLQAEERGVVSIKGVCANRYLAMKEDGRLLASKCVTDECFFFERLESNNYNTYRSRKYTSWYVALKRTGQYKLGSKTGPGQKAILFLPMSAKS
Data set [3] addresses T1, Heparanase (Homo sapiens, UniProt Q9Y251).
T1 sequence (Q9Y251 whole entry): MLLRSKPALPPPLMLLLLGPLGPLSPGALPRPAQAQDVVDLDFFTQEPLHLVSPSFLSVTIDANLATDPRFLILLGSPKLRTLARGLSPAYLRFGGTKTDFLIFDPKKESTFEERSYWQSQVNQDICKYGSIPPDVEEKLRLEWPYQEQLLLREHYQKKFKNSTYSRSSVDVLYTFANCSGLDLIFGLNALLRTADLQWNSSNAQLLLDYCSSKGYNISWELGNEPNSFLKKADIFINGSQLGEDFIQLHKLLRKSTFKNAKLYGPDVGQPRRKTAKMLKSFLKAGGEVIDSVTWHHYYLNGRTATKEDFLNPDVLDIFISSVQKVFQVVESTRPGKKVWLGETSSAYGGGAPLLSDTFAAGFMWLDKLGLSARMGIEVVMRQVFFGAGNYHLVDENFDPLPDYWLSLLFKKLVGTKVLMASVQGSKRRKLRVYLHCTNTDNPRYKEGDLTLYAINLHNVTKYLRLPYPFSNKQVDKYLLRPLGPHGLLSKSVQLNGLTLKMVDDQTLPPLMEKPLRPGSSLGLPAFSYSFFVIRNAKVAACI
Kind of data set: Inhibition of human recombinant heparanase after 2 to 24 hrs by WST1 dye based fondaparinux assay.

For data set [4], the system named is HUVEC. As to the kind of experiment: Antiangiogenic activity in FGF1-stimulated HUVEC cells after 72 hrs by CellTiter assay. It counts as functional, cell-based. As to conditions: Homo sapiens.
Data set [5] has as its system HUVEC. Kind of data set: Antiangiogenic activity in FGF2-stimulated HUVEC cells after 72 hrs by CellTiter assay. It counts as functional, cell-based. As to conditions: Homo sapiens.
In data set [6] the test system is HUVEC. Kind of data set: Antiangiogenic activity in VEGF-stimulated HUVEC cells after 72 hrs by CellTiter assay. It counts as functional, cell-based. To be noted: Homo sapiens.
In data set [7] the test system is HMVEC. Kind of data set: Antiangiogenic activity in FGF1-stimulated HMVEC cells after 72 hrs by CellTiter assay. It counts as functional, cell-based. As to conditions: Homo sapiens.
The test system of data set [8] is HMVEC. Kind of data set: Antiangiogenic activity in FGF2-stimulated HMVEC cells after 72 hrs by CellTiter assay. To be noted: Homo sapiens. It counts as functional, cell-based.
The subject of data set [9] is HMVEC. As to the kind of experiment: Antiangiogenic activity in VEGF-stimulated HMVEC cells after 72 hrs by CellTiter assay. As to conditions: Homo sapiens. It counts as functional, cell-based.
For data set [10], the system named is Plasma. As to the kind of experiment: Anticoagulant activity in pooled human plasma assessed as activated partial thromboplastin time at 0.1 mg/ml. It counts as ADME, cell-free. In outline: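 APTT of pooled normal human plasma measured with compound at 0–100 μg/mL in PBS on a ball coagulameter, using unfractionated heparin as the reference. Normal range 26–36 s; coefficient of variation 2% at 36 s and 5–7% at 90 s or above. Values are the mean of two determinations.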

Data set [11] relates to Plasma. Kind of data set: Anticoagulant activity in pooled human plasma assessed as prolongation of the recalcification time at 0.1 mg/ml by Heptest assay. It counts as ADME, cell-free. In outline:
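Heptest clotting time in pooled normal human plasma; normal range 13–20 s. Values are the mean of two determinations.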

The target of data set [12] is Vascular endothelial growth factor A (Homo sapiens) (UniProt P15692). As to the kind of experiment: Binding affinity to VEGF by surface plasmon resonance assay.

Regarding `CC(C)CCC[C@@H](C)[C@H]1CC[C@H]2[C@@H]3CC[C@H]4C[C@@H](OCc5cn([C@@H]6O[C@H](COS(=O)(=O)[O-])[C@@H](O[C@H]7O[C@H](COS(=O)(=O)[O-])[C@@H](O[C@H]8O[C@H](COS(=O)(=O)[O-])[C@@H](OS(=O)(=O)[O-])[C@H](OS(=O)(=O)[O-])[C@H]8OS(=O)(=O)[O-])[C@H](OS(=O)(=O)[O-])[C@H]7OS(=O)(=O)[O-])[C@H](OS(=O)(=O)[O-])[C@H]6OS(=O)(=O)[O-])nn5)CC[C@]4(C)[C@H]3CC[C@]12C.[Na+].[Na+].[Na+].[Na+].[Na+].[Na+].[Na+].[Na+].[Na+].[Na+]`, the results for the Kd in data set [1], in data set [2] and in [12] were 50 nM, 610 nM and 790 nM, respectively. Besides, the Ki in data set [3] is 16 nM. In addition, the values for the 50% inhibitory concentration (IC50) in data set [4], in [5] and in [6] were 2100 nM, 1200 nM and 1800 nM, respectively. The outcome in data set [7], in data set [8] and in [9] was Active. Further, in data set [10], the APTT worked out at 61.2 s. Also, the Time in data set [11] came out at 30.2 s.

`CC(=O)O[C@H]1C[C@H]2[C@@H](CC[C@H]3C[C@@H](OS(=O)(=O)[O-])CC[C@@]32C)[C@@H]2CC[C@H]([C@H](C)CCC(=O)N[C@@H]3O[C@H](COS(=O)(=O)[O-])[C@@H](O[C@H]4O[C@H](COS(=O)(=O)[O-])[C@@H](O[C@H]5O[C@H](COS(=O)(=O)[O-])[C@@H](O[C@H]6O[C@H](COS(=O)(=O)[O-])[C@@H](OS(=O)(=O)[O-])[C@H](OS(=O)(=O)[O-])[C@H]6OS(=O)(=O)[O-])[C@H](OS(=O)(=O)[O-])[C@H]5OS(=O)(=O)[O-])[C@H](OS(=O)(=O)[O-])[C@H]4OS(=O)(=O)[O-])[C@H](OS(=O)(=O)[O-])[C@H]3OS(=O)(=O)[O-])[C@@]12C.[Na+].[Na+].[Na+].[Na+].[Na+].[Na+].[Na+].[Na+].[Na+].[Na+].[Na+].[Na+].[Na+].[Na+]`: the Kd in [1] is 1.25 nM; in [2], 50 nM; in [12], 7.95 nM. For the same molecule, the Ki in data set [3] turned out to be 20 nM. Moreover, the IC50 in data set [4], in [5] and in data set [6] was over 50000 nM throughout. Moreover, the result in data set [7], in data set [8] and in data set [9] was Active. Further, in data set [10], the APTT came to 41 s. Besides, the Time in [11] is 26.8 s.

For `CC(C)CCC[C@@H](C)[C@H]1CC[C@H]2[C@@H]3CC[C@H]4C[C@@H](OCc5cn(CCCO[C@H]6O[C@H](COS(=O)(=O)[O-])[C@@H](OS(=O)(=O)[O-])[C@H](OS(=O)(=O)[O-])[C@@H]6O[C@H]6O[C@H](COS(=O)(=O)[O-])[C@@H](OS(=O)(=O)[O-])[C@H](O[C@H]7O[C@H](COS(=O)(=O)[O-])[C@@H](OS(=O)(=O)[O-])[C@H](OS(=O)(=O)[O-])[C@@H]7OS(=O)(=O)[O-])[C@@H]6OS(=O)(=O)[O-])nn5)CC[C@]4(C)[C@H]3CC[C@]12C.[Na+].[Na+].[Na+].[Na+].[Na+].[Na+].[Na+].[Na+].[Na+].[Na+]`, the Kd in [1] is 22.6 nM; in data set [2] it was 480 nM; in [12] it was 460 nM. Besides, the Ki in [3] was 8.5 nM. Moreover, the IC50 in data set [4] worked out at 3800 nM; in [5], 1700 nM; in [6], 2100 nM. Moreover, the outcome in data set [7], in data set [8] and in data set [9] was Active. In [10], the APTT was 73.3 s. In addition, the Time in data set [11] is 33.1 s.

As for `CC(C)CCC[C@@H](C)[C@H]1CC[C@H]2[C@@H]3CC[C@H]4C[C@@H](O[C@H]5O[C@H](COS(=O)(=O)[O-])[C@@H](OS(=O)(=O)[O-])[C@H](O[C@H]6O[C@H](COS(=O)(=O)[O-])[C@@H](OS(=O)(=O)[O-])[C@H](O[C@H]7O[C@H](COS(=O)(=O)[O-])[C@@H](OS(=O)(=O)[O-])[C@H](OS(=O)(=O)[O-])[C@@H]7OS(=O)(=O)[O-])[C@@H]6OS(=O)(=O)[O-])[C@@H]5OS(=O)(=O)[O-])CC[C@]4(C)[C@H]3CC[C@]12C.[Na+].[Na+].[Na+].[Na+].[Na+].[Na+].[Na+].[Na+].[Na+].[Na+]`, the Kd in data set [1] was determined as 16 nM; in data set [2], 490 nM; in [12], 90 nM. The inhibition constant (Ki) in data set [3] turned out to be 10.5 nM. Also, the values for the IC50 in data set [4], in [5] and in [6] were 2500 nM, 1800 nM and 1700 nM, respectively. Further, the result in data set [7], in data set [8] and in data set [9] was Active. The APTT in data set [10] is on record as 58.5 s. For the same molecule, the Time in data set [11] is reported as 24.2 s.

With `CC(C)CCC[C@@H](C)[C@H]1CC[C@H]2[C@@H]3CC[C@H]4C[C@@H](OCc5cn(CCCO[C@H]6O[C@H](COS(=O)(=O)[O-])[C@@H](OS(=O)(=O)[O-])[C@H](OS(=O)(=O)[O-])[C@@H]6O[C@H]6O[C@H](COS(=O)(=O)[O-])[C@@H](OS(=O)(=O)[O-])[C@H](O[C@H]7O[C@H](COS(=O)(=O)[O-])[C@@H](OS(=O)(=O)[O-])[C@H](O[C@H]8O[C@H](COS(=O)(=O)[O-])[C@@H](OS(=O)(=O)[O-])[C@H](O[C@H]9O[C@H](COS(=O)(=O)[O-])[C@@H](OS(=O)(=O)[O-])[C@H](OS(=O)(=O)[O-])[C@@H]9OS(=O)(=O)[O-])[C@@H]8OS(=O)(=O)[O-])[C@@H]7OS(=O)(=O)[O-])[C@@H]6OS(=O)(=O)[O-])nn5)CC[C@]4(C)[C@H]3CC[C@]12C.[Na+].[Na+].[Na+].[Na+].[Na+].[Na+].[Na+].[Na+].[Na+].[Na+].[Na+].[Na+].[Na+].[Na+].[Na+].[Na+]`, the Kd in data set [1] worked out at 0.24 nM; in data set [2] it was 39 nM; in data set [12], 1.04 nM. In addition, the inhibition constant Ki in data set [3] worked out at 5.5 nM. Besides, the IC50 amounted to 990 nM in data set [4], 390 nM in data set [5] and 220 nM in data set [6]. Moreover, the outcome in data set [7], in data set [8] and in data set [9] was Active. In addition, the APTT in [10] came out at 63.3 s. The Time in [11] worked out at 29.6 s.

On to `CC(C)CCC[C@@H](C)[C@H]1CC[C@H]2[C@@H]3CC[C@H]4C[C@@H](OCc5cn([C@@H]6O[C@H](COS(=O)(=O)[O-])[C@@H](O[C@@H]7O[C@H](COS(=O)(=O)[O-])[C@H](OS(=O)(=O)[O-])[C@H](OS(=O)(=O)[O-])[C@H]7OS(=O)(=O)[O-])[C@H](OS(=O)(=O)[O-])[C@H]6OS(=O)(=O)[O-])nn5)CC[C@]4(C)[C@H]3CC[C@]12C.[Na+].[Na+].[Na+].[Na+].[Na+].[Na+].[Na+]`, for which the Kd in [1] stood at 610 nM; in data set [2], 1800 nM; in data set [12], 1600 nM. Further, in data set [3], the Ki worked out at 30 nM. The figures for the IC50 in data set [4], in [5] and in data set [6] were 2700 nM, 2430 nM and 2620 nM, respectively. In addition, the result in data set [7], in [8] and in [9] was Active. For the same molecule, the APTT in data set [10] turned out to be 39.6 s. For the same molecule, the Time in [11] is reported as 25.3 s.
